Measurements as given in ChEMBL document CHEMBL2062460, “Disubstituted thiourea derivatives and their activity on CNS: synthesis and biological evaluation” (Eur J Med Chem, 2012).
Values after ≈ are worked out from the molar mass of the structure shown. Active and inactive are the calls of the source. The calls are words filed in the database; no cut-off is given here.

Legend:
[1] = tested on: Staphylococcus epidermidis; experiment: Antibacterial activity against methicillin-resistant Staphylococcus epidermidis clinical isolate 377/09 after 18 hrs by twofold serial agar dilution technique; type: functional; conditions: clinical isolate 377/09, 18 h
How it was run: (§1)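 Clinical isolates came from patients in Warsaw Medical University Hospitals and were classed as methicillin-susceptible or -resistant. MIC was determined by twofold serial agar dilution on Mueller–Hinton II agar (CLSI), 3.125–400 µg/mL in agar, with compounds in methanol or DMSO. Inoculum was 10^4 CFU/mL and plates were read after 18 h at 35 °C.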

[2] = tested on: Human immunodeficiency virus 1; experiment: Antiviral activity against HIV1 infected in human MT4 cells assessed as virus-induced cytopathogenicity after 4 days by MTT assay; type: functional, organism-based; conditions: Human immunodeficiency virus 1, MT4, 96 h
[3] = tested on: Staphylococcus epidermidis; experiment: Antibacterial activity against methicillin-resistant Staphylococcus epidermidis clinical isolate 340/09 after 18 hrs by twofold serial agar dilution technique; type: functional; conditions: clinical isolate 340/09, 18 h; how it was run: as §1
Bacillus subtilis [4] = experiment: Antibacterial activity against Bacillus subtilis ATCC 6633 at 400 ug/disc after 18 hrs by disc diffusion method; type: functional; conditions: ATCC 6633, 18 h, read-out: DIZ
How it was run: (§2)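 Disc diffusion per CLSI on Mueller–Hinton II agar; 9 mm paper discs loaded from methanol or DMSO solutions to 400 µg per disc, dried; growth inhibition zone diameter read after 18 h at 35 °C.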

Escherichia coli [5] = experiment: Antibacterial activity against Escherichia coli ATCC 10538 at 400 ug/disc after 18 hrs by disc diffusion method; type: functional, organism-based; how it was run: as §2
Staphylococcus aureus [6] = experiment: Antibacterial activity against Staphylococcus aureus ATCC 25923 at 400 ug/disc after 18 hrs by disc diffusion method; type: functional; how it was run: as §2
Staphylococcus aureus [7] = experiment: Antibacterial activity against methicillin-resistant Staphylococcus aureus clinical isolate 275/08 after 18 hrs by twofold serial agar dilution technique; type: functional; conditions: clinical isolate 275/08, 18 h; how it was run: as §1
Staphylococcus aureus [8] = experiment: Antibacterial activity against methicillin-susceptible Staphylococcus aureus clinical isolate 338/08 after 18 hrs by twofold serial agar dilution technique; type: functional; conditions: clinical isolate 338/08, 18 h; how it was run: as §1
Bacillus subtilis [9] = experiment: Antibacterial activity against Bacillus subtilis ATCC 6633 after 18 hrs by twofold serial agar dilution technique; type: functional; conditions: ATCC 6633, 18 h
Candida parapsilosis = experiment: Antifungal activity against Candida parapsilosis ATCC 22019 at 400 ug/disc after 18 hrs by disc diffusion method; type: functional, organism-based
How it was run: (§3)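 Yeasts tested by disc diffusion (CLSI) on RPMI agar with 2% glucose; 9 mm paper discs bearing 400 µg compound from methanol or DMSO solution; inhibition zone diameter read after 18 h at 35 °C.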

Escherichia coli [10] = experiment: Antibacterial activity against Escherichia coli ATCC 25922 at 400 ug/disc after 18 hrs by disc diffusion method; type: functional, organism-based; how it was run: as §2
[11] = tested on: Staphylococcus epidermidis; experiment: Antibacterial activity against methicillin-resistant Staphylococcus epidermidis clinical isolate 315/08 after 18 hrs by twofold serial agar dilution technique; type: functional; conditions: clinical isolate 315/08, 18 h; how it was run: as §1
Staphylococcus aureus [12] = experiment: Antibacterial activity against Staphylococcus aureus ATCC 29213 at 400 ug/disc after 18 hrs by disc diffusion method; type: functional; conditions: ATCC 29213, 18 h, read-out: DIZ; how it was run: as §2
Staphylococcus aureus [13] = experiment: Antibacterial activity against Staphylococcus aureus NCTC 4163 after 18 hrs by twofold serial agar dilution technique; type: functional; conditions: NCTC 4163, 18 h
How it was run: (§4)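 Twofold serial agar dilution on Mueller–Hinton II agar, following CLSI guidelines. Compounds were dissolved in methanol or DMSO and tested at final agar concentrations of 3.125–400 µg/mL. Final inoculum was 10^4 CFU/mL.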

Pseudomonas aeruginosa [14] = experiment: Antibacterial activity against Pseudomonas aeruginosa ATCC 27853 at 400 ug/disc after 18 hrs by disc diffusion method; type: functional, organism-based; how it was run: as §2
Micrococcus luteus [15] = experiment: Antibacterial activity against Micrococcus luteus ATCC 9341 at 400 ug/disc after 18 hrs by disc diffusion method; type: functional; conditions: ATCC 9341, 18 h, read-out: DIZ; how it was run: as §2
[16] = tested on: Staphylococcus epidermidis; experiment: Antibacterial activity against methicillin-resistant Staphylococcus epidermidis clinical isolate 341/09 after 18 hrs by twofold serial agar dilution technique; type: functional; conditions: clinical isolate 341/09, 18 h; how it was run: as §1
Staphylococcus aureus [17] = experiment: Antibacterial activity against methicillin-resistant Staphylococcus aureus clinical isolate 325/09 after 18 hrs by twofold serial agar dilution technique; type: functional; conditions: clinical isolate 325/09, 18 h; how it was run: as §1
Staphylococcus aureus [18] = experiment: Antibacterial activity against methicillin-susceptible Staphylococcus aureus clinical isolate 339/09 after 18 hrs by twofold serial agar dilution technique; type: functional; conditions: clinical isolate 339/09, 18 h; how it was run: as §1
Proteus vulgaris = experiment: Antibacterial activity against Proteus vulgaris NCTC 4635 at 400 ug/disc after 18 hrs by disc diffusion method; type: functional, organism-based; how it was run: as §2
Staphylococcus aureus [19] = experiment: Antibacterial activity against methicillin-resistant Staphylococcus aureus clinical isolate 329/08 after 18 hrs by twofold serial agar dilution technique; type: functional; conditions: clinical isolate 329/08, 18 h; how it was run: as §1
Bacillus cereus = experiment: Antibacterial activity against Bacillus cereus ATCC 11778 after 18 hrs by twofold serial agar dilution technique; type: functional; conditions: ATCC 11778, 18 h
[20] = tested on: Staphylococcus epidermidis; experiment: Antibacterial activity against methicillin-resistant Staphylococcus epidermidis clinical isolate 317/08 after 18 hrs by twofold serial agar dilution technique; type: functional; conditions: clinical isolate 317/08, 18 h; how it was run: as §1
Candida albicans = experiment: Antifungal activity against Candida albicans ATCC 90028 at 400 ug/disc after 18 hrs by disc diffusion method; type: functional, organism-based; how it was run: as §3
Staphylococcus aureus [21] = experiment: Antibacterial activity against methicillin-susceptible Staphylococcus aureus clinical isolate 372/09 after 18 hrs by twofold serial agar dilution technique; type: functional; conditions: clinical isolate 372/09, 18 h; how it was run: as §1
Staphylococcus aureus [22] = experiment: Antibacterial activity against methicillin-resistant Staphylococcus aureus clinical isolate 307/08 after 18 hrs by twofold serial agar dilution technique; type: functional; conditions: clinical isolate 307/08, 18 h; how it was run: as §1
[23] = tested on: Bordetella bronchiseptica; experiment: Antibacterial activity against Bordetella bronchiseptica ATCC 4617 at 400 ug/disc after 18 hrs by disc diffusion method; type: functional, organism-based; how it was run: as §2
Staphylococcus aureus [24] = experiment: Antibacterial activity against methicillin-resistant Staphylococcus aureus clinical isolate 376/09 after 18 hrs by twofold serial agar dilution technique; type: functional; conditions: clinical isolate 376/09, 18 h; how it was run: as §1
Staphylococcus aureus [25] = experiment: Antibacterial activity against methicillin-susceptible Staphylococcus aureus clinical isolate 269/08 after 18 hrs by twofold serial agar dilution technique; type: functional; conditions: clinical isolate 269/08, 18 h; how it was run: as §1
Staphylococcus aureus [26] = experiment: Antibacterial activity against Staphylococcus aureus ATCC 6538 at 400 ug/disc after 18 hrs by disc diffusion method; type: functional; how it was run: as §2
[27] = tested on: Staphylococcus epidermidis; experiment: Antibacterial activity against methicillin-resistant Staphylococcus epidermidis clinical isolate 342/09 after 18 hrs by twofold serial agar dilution technique; type: functional; conditions: clinical isolate 342/09, 18 h; how it was run: as §1
Micrococcus luteus [28] = experiment: Antibacterial activity against Micrococcus luteus ATCC 10240 at 400 ug/disc after 18 hrs by disc diffusion method; type: functional; conditions: ATCC 10240, 18 h, read-out: DIZ; how it was run: as §2
Staphylococcus aureus [29] = experiment: Antibacterial activity against Staphylococcus aureus ATCC 25923 after 18 hrs by twofold serial agar dilution technique; type: functional; conditions: ATCC 25923, 18 h; how it was run: as §4
Pseudomonas aeruginosa [30] = experiment: Antibacterial activity against Pseudomonas aeruginosa ATCC 15442 at 400 ug/disc after 18 hrs by disc diffusion method; type: functional, organism-based; how it was run: as §2
Pseudomonas aeruginosa [31] = experiment: Antibacterial activity against Pseudomonas aeruginosa NCTC 6749 at 400 ug/disc after 18 hrs by disc diffusion method; type: functional, organism-based; how it was run: as §2
Staphylococcus aureus [32] = experiment: Antibacterial activity against methicillin-resistant Staphylococcus aureus clinical isolate 306/08 after 18 hrs by twofold serial agar dilution technique; type: functional; conditions: clinical isolate 306/08, 18 h; how it was run: as §1

SMILES: S=C(Nc1ccc(Cl)cc1)Nc1nc[nH]n1
- MIC [1]: 25 µg/mL (≈ 98.5 µM)
- EC50 [2]: > 47 µM
- MIC [3]: 12.5 µg/mL (≈ 49.3 µM)
- zone of inhibition at 400 µg/disc (Bacillus subtilis [4]): 22 mm
- diameter of the inhibition zone (DIZ) (Escherichia coli [5]): inactive
- zone of inhibition at 400 µg/disc (Staphylococcus aureus [6]; ATCC 25923, 18 h, read-out: DIZ): 23 mm
- MIC (Staphylococcus aureus [7]): 25 µg/mL (≈ 98.5 µM)
- MIC (Staphylococcus aureus [8]): 25 µg/mL (≈ 98.5 µM)
- MIC (Bacillus subtilis [9]): 12.5 µg/mL (≈ 49.3 µM)
- diameter of the inhibition zone (DIZ) (Candida parapsilosis): inactive
- diameter of the inhibition zone (DIZ) (Escherichia coli [10]): inactive
- MIC [11]: 25 µg/mL (≈ 98.5 µM)
- zone of inhibition at 400 µg/disc (Staphylococcus aureus [12]): 17 mm
- MIC (Staphylococcus aureus [13]): 25 µg/mL (≈ 98.5 µM)
- diameter of the inhibition zone (DIZ) (Pseudomonas aeruginosa [14]): inactive
- zone of inhibition at 400 µg/disc (Micrococcus luteus [15]): 26 mm
- MIC [16]: 12.5 µg/mL (≈ 49.3 µM)
- MIC (Staphylococcus aureus [17]): 25 µg/mL (≈ 98.5 µM)
- MIC (Staphylococcus aureus [18]): 25 µg/mL (≈ 98.5 µM)
- diameter of the inhibition zone (DIZ) (Proteus vulgaris): inactive
- MIC (Staphylococcus aureus [19]): 25 µg/mL (≈ 98.5 µM)
- MIC (Bacillus cereus): 12.5 µg/mL (≈ 49.3 µM)
- MIC [20]: 25 µg/mL (≈ 98.5 µM)
- diameter of the inhibition zone (DIZ) (Candida albicans): inactive
- MIC (Staphylococcus aureus [21]): 25 µg/mL (≈ 98.5 µM)
- MIC (Staphylococcus aureus [22]): 25 µg/mL (≈ 98.5 µM)
- diameter of the inhibition zone (DIZ) [23]: inactive
- MIC (Staphylococcus aureus [24]): 25 µg/mL (≈ 98.5 µM)
- MIC (Staphylococcus aureus [25]): 25 µg/mL (≈ 98.5 µM)
- zone of inhibition at 400 µg/disc (Staphylococcus aureus [26]; ATCC 6538, 18 h, read-out: DIZ): 15 mm
- MIC [27]: 200 µg/mL (≈ 788 µM)
- zone of inhibition at 400 µg/disc (Micrococcus luteus [28]): 30 mm
- MIC (Staphylococcus aureus [29]): 25 µg/mL (≈ 98.5 µM)
- diameter of the inhibition zone (DIZ) (Pseudomonas aeruginosa [30]): inactive
- diameter of the inhibition zone (DIZ) (Pseudomonas aeruginosa [31]): inactive
- MIC (Staphylococcus aureus [32]): 25 µg/mL (≈ 98.5 µM)

SMILES: S=C(Nc1ccccc1)Nc1nc[nH]n1
- MIC [1]: 50 µg/mL (≈ 228 µM)
- EC50 [2]: > 100 µM
- MIC [3]: 50 µg/mL (≈ 228 µM)
- zone of inhibition at 400 µg/disc (Bacillus subtilis [4]): 16 mm
- diameter of the inhibition zone (DIZ) (Escherichia coli [5]): inactive
- diameter of the inhibition zone (DIZ) (Staphylococcus aureus [6]): inactive
- MIC (Staphylococcus aureus [7]): 100 µg/mL (≈ 456 µM)
- MIC (Staphylococcus aureus [8]): 50 µg/mL (≈ 228 µM)
- MIC (Bacillus subtilis [9]): 50 µg/mL (≈ 228 µM)
- diameter of the inhibition zone (DIZ) (Candida parapsilosis): inactive
- diameter of the inhibition zone (DIZ) (Escherichia coli [10]): inactive
- MIC [11]: 100 µg/mL (≈ 456 µM)
- zone of inhibition at 400 µg/disc (Staphylococcus aureus [12]): 11 mm
- MIC (Staphylococcus aureus [13]): 100 µg/mL (≈ 456 µM)
- diameter of the inhibition zone (DIZ) (Pseudomonas aeruginosa [14]): inactive
- zone of inhibition at 400 µg/disc (Micrococcus luteus [15]): 14 mm
- MIC [16]: 100 µg/mL (≈ 456 µM)
- MIC (Staphylococcus aureus [17]): 50 µg/mL (≈ 228 µM)
- MIC (Staphylococcus aureus [18]): 50 µg/mL (≈ 228 µM)
- diameter of the inhibition zone (DIZ) (Proteus vulgaris): inactive
- MIC (Staphylococcus aureus [19]): 50 µg/mL (≈ 228 µM)
- MIC (Bacillus cereus): 100 µg/mL (≈ 456 µM)
- MIC [20]: 100 µg/mL (≈ 456 µM)
- diameter of the inhibition zone (DIZ) (Candida albicans): inactive
- MIC (Staphylococcus aureus [21]): 50 µg/mL (≈ 228 µM)
- MIC (Staphylococcus aureus [22]): 50 µg/mL (≈ 228 µM)
- diameter of the inhibition zone (DIZ) [23]: inactive
- MIC (Staphylococcus aureus [24]): 50 µg/mL (≈ 228 µM)
- MIC (Staphylococcus aureus [25]): 50 µg/mL (≈ 228 µM)
- diameter of the inhibition zone (DIZ) (Staphylococcus aureus [26]): inactive
- MIC [27]: 200 µg/mL (≈ 912 µM)
- zone of inhibition at 400 µg/disc (Micrococcus luteus [28]): 12 mm
- MIC (Staphylococcus aureus [29]): 100 µg/mL (≈ 456 µM)
- diameter of the inhibition zone (DIZ) (Pseudomonas aeruginosa [30]): inactive
- diameter of the inhibition zone (DIZ) (Pseudomonas aeruginosa [31]): inactive
- MIC (Staphylococcus aureus [32]): 50 µg/mL (≈ 228 µM)
